Experimental data as given in ChEMBL document CHEMBL1125014, “Synthesis and structure-activity relationships of new 9-N-alkyl derivatives of 9(S)-erythromycylamine” (1990).
Values after ≈ are worked out from the molar mass of the structure shown.

What was measured:
Format in all cases: functional
Staphylococcus aureus [1] = test: MIC value measured against staphylococcus aureus X1
Streptococcus pyogenes [2] = test: MIC value measured against streptococcus pyogenes C203
Haemophilus influenzae [3] = test: MIC value was measured against haemophilus influenzae CL
Enterococcus faecalis [4] = test: MIC value was measured against streptococcus faecalis.
[5] = tested on: Staphylococcus epidermidis; test: microbe, parasite or virus in culture
Streptococcus pneumoniae [6] = test: MIC value measured against streptococcus pneumoniae Park1
Staphylococcus aureus [7] = test: Effective dose against mice infected with Staphylococcus aureus after peroral administration (in vivo); conditions: in Mus musculus, po
Enterococcus faecalis [8] = test: MIC value was measured against streptococcus faecalis X66
Method in brief: (§1)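 Susceptibility determined by standard agar-dilution method against a panel of bacterial strains.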

Streptococcus pyogenes [9] = test: Effective dose against mice infected with streptococcus pyogenes after peroral administration (in vivo); conditions: in Mus musculus, po
Streptococcus pneumoniae [10] = test: Effective dose against mice infected with streptococcus pneumoniae after peroral administration (in vivo); conditions: in Mus musculus, po
Streptococcus pneumoniae [11] = test: MIC value was measured against streptococcus pneumoniae park1; method in brief: as §1
Haemophilus influenzae [12] = test: MIC value was measured against haemophilus influenzae.; method in brief: as §1

Row | MIC (Staphylococcus aureus [1]) [µg/mL] | MIC (Streptococcus pyogenes [2]) [µg/mL] | MIC (Haemophilus influenzae [3]) [µg/mL] | MIC (Enterococcus faecalis [4]) [µg/mL] | MIC [5] [µg/mL] | MIC (Streptococcus pneumoniae [6]) [µg/mL] | MIC (Enterococcus faecalis [8]) [µg/mL] | MIC (Streptococcus pneumoniae [11]) [µg/mL] | MIC (Haemophilus influenzae [12]) [µg/mL] | SMILES | ED50 (Staphylococcus aureus [7]) [mg/kg] | ED50 (Streptococcus pyogenes [9]) [mg/kg] | ED50 (Streptococcus pneumoniae [10]) [mg/kg]
1 | 2 (≈ 2.78 µM) | 0.25 (≈ 0.348 µM) | 16 (≈ 22.3 µM) | 1 (≈ 1.39 µM) | 1 (≈ 1.39 µM) | – | – | – | – | CC[C@H]1OC(=O)[C@H](C)[C@@H](OC2CC(C)(OC)C(O)C(C)O2)[C@H](C)[C@@H](OC2OC(C)CC(N(C)C)C2O)[C@](C)(O)C[C@@H](C)[C@@H](N)[C@H](C)[C@@H](O)[C@H]1C (stereo partly specified) | – | – | –
2 | 0.5 (≈ 0.612 µM) | 0.06 (≈ 0.0734 µM) | 4 (≈ 4.9 µM) | 0.25 (≈ 0.306 µM) | 0.5 (≈ 0.612 µM) | 0.03 (≈ 0.0367 µM) | – | – | – | CC[C@H]1OC(=O)[C@H](C)[C@@H](OC2CC(C)(OC)C(O)C(C)O2)[C@H](C)[C@@H](OC2OC(C)CC(N(C)C)C2O)[C@](C)(O)C[C@@H](C)[C@H](NC2CCCCC2)[C@H](C)[C@@H](O)[C@]1(C)O (stereo partly specified) | – | – | –
3 | 1 (≈ 1.17 µM) | 0.015 (≈ 0.0176 µM) | 2 (≈ 2.34 µM) | – | 0.5 (≈ 0.586 µM) | – | 0.06 (≈ 0.0703 µM) | 0.015 (≈ 0.0176 µM) | – | CC[C@H]1OC(=O)[C@H](C)[C@@H](OC2CC(C)(OC)C(O)C(C)O2)[C@H](C)[C@@H](OC2OC(C)CC(N(C)C)C2O)[C@](C)(O)C[C@@H](C)[C@H](NCCCc2ccccc2)[C@H](C)[C@@H](O)[C@]1(C)O (stereo partly specified) | 37 | 14 | 17
4 | 4 (≈ 4.96 µM) | 0.12 (≈ 0.149 µM) | 64 (≈ 79.4 µM) | 8 (≈ 9.92 µM) | 4 (≈ 4.96 µM) | 4 (≈ 4.96 µM) | – | – | – | CC[C@H]1OC(=O)[C@H](C)[C@@H](OC2CC(C)(OC)C(O)C(C)O2)[C@H](C)[C@@H](OC2OC(C)CC(N(C)C)C2O)[C@](C)(O)C[C@@H](C)[C@H](NCCCCN)[C@H](C)[C@@H](O)[C@]1(C)O (stereo partly specified) | – | – | –
5 | 0.25 (≈ 0.286 µM) | 0.008 (≈ 0.00916 µM) | 2 (≈ 2.29 µM) | 0.25 (≈ 0.286 µM) | 0.12 (≈ 0.137 µM) | – | – | – | 2 (≈ 2.29 µM) | CCCCC/C=C\CCCN[C@@H]1[C@H](C)[C@@H](O)[C@](C)(O)[C@@H](CC)OC(=O)[C@H](C)[C@@H](OC2CC(C)(OC)C(O)C(C)O2)[C@H](C)[C@@H](OC2OC(C)CC(N(C)C)C2O)[C@](C)(O)C[C@H]1C (stereo partly specified) | – | – | –
6 | 1 (≈ 1.27 µM) | 0.12 (≈ 0.152 µM) | 4 (≈ 5.07 µM) | – | 0.5 (≈ 0.634 µM) | – | 0.25 (≈ 0.317 µM) | 0.06 (≈ 0.076 µM) | – | CC[C@H]1OC(=O)[C@H](C)[C@@H](OC2CC(C)(OC)C(O)C(C)O2)[C@H](C)[C@@H](OC2OC(C)CC(N(C)C)C2O)[C@](C)(O)C[C@@H](C)[C@H]2[C@H](C)[C@@H](OCN2C(C)C)[C@]1(C)O (stereo partly specified) | 9 | 7 | 6
7 | 1 (≈ 1.13 µM) | 0.5 (≈ 0.565 µM) | 4 (≈ 4.52 µM) | – | 1 (≈ 1.13 µM) | – | 0.12 (≈ 0.136 µM) | – | – | CC[C@H]1OC(=O)[C@H](C)[C@@H](OC2CC(C)(OC)C(O)C(C)O2)[C@H](C)[C@@H](OC2OC(C)CC(N(C)C)C2O)[C@](C)(O)C[C@@H](C)[C@H](NCCC2=C(C)CCCC2(C)C)[C@H](C)[C@@H](O)[C@]1(C)O (stereo partly specified) | > 50 | > 50 | > 50
8 | 0.25 (≈ 0.317 µM) | 0.008 (≈ 0.0101 µM) | 1 (≈ 1.27 µM) | – | 0.12 (≈ 0.152 µM) | – | 0.12 (≈ 0.152 µM) | 0.008 (≈ 0.0101 µM) | – | CCCN1CO[C@@H]2[C@@H](C)[C@@H]1[C@H](C)C[C@@](C)(O)[C@H](OC1OC(C)CC(N(C)C)C1O)[C@@H](C)[C@H](OC1CC(C)(OC)C(O)C(C)O1)[C@@H](C)C(=O)O[C@H](CC)[C@@]2(C)O (stereo partly specified) | 7 | 5 | 5
9 | 8 (≈ 9.01 µM) | 0.5 (≈ 0.563 µM) | 8 (≈ 9.01 µM) | – | 8 (≈ 9.01 µM) | – | 2 (≈ 2.25 µM) | 0.5 (≈ 0.563 µM) | – | CC[C@H]1OC(=O)[C@H](C)[C@@H](OC2CC(C)(OC)C(O)C(C)O2)[C@H](C)[C@@H](OC2OC(C)CC(N(C)C)C2O)[C@](C)(O)C[C@@H](C)[C@H]2[C@H](C)[C@@H](OCN2C(C)CCCN(CC)CC)[C@]1(C)O (stereo partly specified) | – | – | –
10 | 0.5 (≈ 0.573 µM) | 0.008 (≈ 0.00916 µM) | 2 (≈ 2.29 µM) | 0.12 (≈ 0.137 µM) | 0.25 (≈ 0.286 µM) | – | – | – | 2 (≈ 2.29 µM) | CCCCC/C=C/CCCN[C@@H]1[C@H](C)[C@@H](O)[C@](C)(O)[C@@H](CC)OC(=O)[C@H](C)[C@@H](OC2CC(C)(OC)C(O)C(C)O2)[C@H](C)[C@@H](OC2OC(C)CC(N(C)C)C2O)[C@](C)(O)C[C@H]1C (stereo partly specified) | – | – | –
11 | 0.5 (≈ 0.682 µM) | 0.015 (≈ 0.0205 µM) | 1 (≈ 1.36 µM) | 1 (≈ 1.36 µM) | 0.25 (≈ 0.341 µM) | 0.008 (≈ 0.0109 µM) | – | – | – | CC[C@H]1OC(=O)[C@H](C)[C@@H](OC2CC(C)(OC)C(O)C(C)O2)[C@H](C)[C@@H](OC2OC(C)CC(N(C)C)C2O)[C@](C)(O)C[C@@H](C)/C(=N\O)[C@H](C)[C@@H](O)[C@H]1C (stereo partly specified) | – | – | –
